How the values were obtained:
[1] = Cytotoxicity against african green monkey Vero cells at 6.17 uM after 72 hrs by MTT assay; format: cell-based; conditions: chlorocebus sabaeus, read-out: INH
[2] = Cytotoxicity against african green monkey Vero cells at 166.67 uM after 72 hrs by MTT assay; format: cell-based; conditions: chlorocebus sabaeus, read-out: INH
[3] = test system: Plasmodium falciparum; experiment: Antiplasmodial activity against chloroquine-resistant Plasmodium falciparum Dd2 after 72 hrs by malaria SYBR Green I-based fluorescence assay; format: functional, organism-based; conditions: Dd2, 72 h
In short: (§1)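 Parasites kept continuously in O+ human erythrocytes with 10% human serum under 7% CO2/5% O2/88% N2. Test compounds from 100 mM DMSO stocks, serially diluted in culture medium, added in quadruplicate to asynchronous cultures at 0.2% parasitemia, 2% hematocrit. Incubated 72 h, 37 C. Lysis buffer with SYBR Green I added, 1 h 37 C dark. Fluorescence read at ex 497/em 520 nm. IC50 from nonlinear logistic dose-response regression.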

[4] = test system: Plasmodium falciparum; experiment: Antiplasmodial activity against chloroquine-susceptible Plasmodium falciparum 3D7 after 72 hrs by malaria SYBR Green I-based fluorescence assay; format: functional, organism-based; conditions: 3D7, 72 h; in short: as §1
[5] = Cytotoxicity against african green monkey Vero cells at 18.52 uM after 72 hrs by MTT assay; format: cell-based; conditions: chlorocebus sabaeus, read-out: INH
[6] = Cytotoxicity against african green monkey Vero cells at 55.56 uM after 72 hrs by MTT assay; format: cell-based; conditions: chlorocebus sabaeus, read-out: INH

| Compound | cytotoxicity at 72 h, 6.17 µM [1] | cytotoxicity at 72 h, 166.67 µM [2] | IC50 [3] | IC50 [4] | cytotoxicity at 72 h, 18.52 µM [5] | cytotoxicity at 72 h, 55.56 µM [6] |
| --- | --- | --- | --- | --- | --- | --- |
| COc1cc(O)c2c(c1)[C@@H]1O[C@@H]1C[C@H](O)[C@H](O)[C@@H](O)/C=C/C[C@H](C)OC2=O [AIGIALOMYCIN B] | 0% | 30.2% | 13.5 µM | 0.65 µM | 0% | 2.3% |
| C[C@H]1C/C=C/[C@@H](O)[C@@H](O)CC/C=C/c2cc(O)cc(O)c2C(=O)O1 [AIGIALOMYCIN D] | 3.4% | 56.3% | 10.5 µM | 3.1 µM | 12.5% | 30.2% |
| COc1cc(O)c2c(c1)[C@@H](O)[C@H](C[C@H](O)[C@H](O)[C@@H](O)/C=C/C[C@H](C)O)OC2=O [AIGIALOMYCIN F] | 2.3% | 43.2% | > 50 µM | 0.0109 µM | 15.6% | 20.3% |
| C[C@@H]1CC[C@H]2[C@@H](C)C(=O)O[C@@H]3O[C@@]4(C)CC[C@@H]1[C@]32OO4 [ARTEMISININ] | – | – | 0.0135 µM | 0.0125 µM | – | – |
| COc1cc(O)c2c(c1)[C@@H]1O[C@@H]1C[C@H](O)[C@H](O)[C@H](O)/C=C/C[C@H](C)OC2=O [PAECILOMYCIN A] | 0% | 29.6% | > 50 µM | 0.78 µM | 0% | 0% |
| COc1cc(O)c2c(c1)[C@@H]1O[C@H]([C@H](O)/C=C/C[C@H](C)OC2=O)[C@@H](O)C[C@H]1O [PAECILOMYCIN B] | 0% | 46.3% | > 50 µM | 3.8 µM | 0% | 5.6% |
| COc1cc(O)c2c(c1)[C@@H]([C@H](O)C[C@H](O)[C@H](O)[C@@H](O)/C=C/C[C@H](C)O)OC2=O [PAECILOMYCIN C] | – | – | > 50 µM | > 50 µM | – | – |
| COc1cc(O)c2c(c1)[C@@H]([C@H](O)C[C@H](O)[C@H](O)[C@H](O)/C=C/C[C@H](C)O)OC2=O [PAECILOMYCIN D] | – | – | > 50 µM | > 50 µM | – | – |
| COc1cc(O)c2c(c1)/C=C/C[C@H](O)[C@H](O)[C@@H](O)CCC[C@H](C)OC2=O [PAECILOMYCIN E] | 0% | 50.2% | 8.8 µM | 0.02 µM | 3.4% | 23.5% |
| COc1cc(O)c2c(c1)/C=C/C[C@H](O)[C@H](O)[C@H](O)CCC[C@H](C)OC2=O [PAECILOMYCIN F] | 2.3% | 58.5% | 1.7 µM | 1.1 µM | 10.4% | 25.7% |
| COc1cc(O)c2c(c1)/C=C/C[C@H](O)[C@H](O)[C@@H](O)/C=C/C[C@H](C)OC2=O [ZEAENOL] | – | – | > 50 µM | > 50 µM | – | – |
